Assay results as given in ChEMBL document CHEMBL4842351, “Synthesis and evaluation of novel and potent protease activated receptor 4 (PAR4) antagonists based on a quinazolin-4(3H)-one scaffold” (Eur J Med Chem, 2021).
Activity calls are given as the source filed them. The calls are words filed in the database; no cut-off is given here.

Columns and labels:
[1] = molecular target: T1, Proteinase-activated receptor 4 (Homo sapiens) (UniProt Q96RI0); assay: Antagonist activity at PAR4 in human platelet-rich plasma assessed as inhibition of PAR4 AP AYPGKF-NH2-induced platelet aggregation at 0.2 uM by photo-turbidimetry assay relative to control; type: functional
T1 sequence (whole entry): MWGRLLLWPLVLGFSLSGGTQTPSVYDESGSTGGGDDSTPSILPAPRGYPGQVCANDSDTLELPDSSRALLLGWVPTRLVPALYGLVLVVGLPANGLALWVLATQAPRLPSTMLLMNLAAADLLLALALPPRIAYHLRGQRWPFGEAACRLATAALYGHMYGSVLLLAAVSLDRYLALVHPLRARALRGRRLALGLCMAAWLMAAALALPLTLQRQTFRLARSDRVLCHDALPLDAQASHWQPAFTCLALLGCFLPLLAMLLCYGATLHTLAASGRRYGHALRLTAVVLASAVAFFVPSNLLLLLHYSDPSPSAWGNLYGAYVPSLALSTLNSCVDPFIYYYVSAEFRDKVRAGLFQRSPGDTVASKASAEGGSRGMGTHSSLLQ
Summary of the method: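 Human PRP from donated blood, spun at 160×g for 15 min, then adjusted to 3×10⁸/mL with PPP (2000×g, 15 min). Compound or saline vehicle preincubated with PRP for 5 min at 37 °C. Aggregation induced by AYPGKF-NH₂; maximal aggregation measured by light transmittance for 5 min. Percent inhibition at a single point; IC50 from ≥5 concentrations by curve fitting.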

[2] = Metabolic stability in rat liver microsomes assessed as half life incubated for 60 mins by LC-MS/MS analysis; type: ADME, Microsome
Summary of the method: (§1)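 Human, rat or mouse liver microsomes in potassium phosphate buffer at pH ~7.4, warmed to 37 °C with compound (DMSO stock diluted in acetonitrile). Reaction started with NADPH; no-NADPH negative controls. Aliquots taken at 0 and 60 min, quenched in ice-cold acetonitrile with internal standard, and parent measured by LC/MS/MS. t1/2 = 0.693/k from ln concentration vs time; CLint derived from t1/2. Triplicate; mean ± SD.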

[3] = Metabolic stability in mouse liver microsomes assessed as intrinsic clearance incubated for 60 mins by LC-MS/MS analysis; type: ADME, Microsome; conditions: 1 h; summary of the method: as §1
[4] = Metabolic stability in human liver microsomes assessed as intrinsic clearance incubated for 60 mins by LC-MS/MS analysis; type: ADME, Microsome; conditions: 1 h
[5] = molecular target: T2, Proteinase-activated receptor 1 (Homo sapiens, UniProt P25116); assay: Antagonist activity at human PAR1 expressed in Ga15-HEK293 cells assessed as reduction in PAR1 AP SFFLRR-NH2-induced cytosolic calcium incubated for 24 hrs by FLIPR - calcium mobilization assay; type: functional, cell-based
T2 sequence (P25116 whole entry): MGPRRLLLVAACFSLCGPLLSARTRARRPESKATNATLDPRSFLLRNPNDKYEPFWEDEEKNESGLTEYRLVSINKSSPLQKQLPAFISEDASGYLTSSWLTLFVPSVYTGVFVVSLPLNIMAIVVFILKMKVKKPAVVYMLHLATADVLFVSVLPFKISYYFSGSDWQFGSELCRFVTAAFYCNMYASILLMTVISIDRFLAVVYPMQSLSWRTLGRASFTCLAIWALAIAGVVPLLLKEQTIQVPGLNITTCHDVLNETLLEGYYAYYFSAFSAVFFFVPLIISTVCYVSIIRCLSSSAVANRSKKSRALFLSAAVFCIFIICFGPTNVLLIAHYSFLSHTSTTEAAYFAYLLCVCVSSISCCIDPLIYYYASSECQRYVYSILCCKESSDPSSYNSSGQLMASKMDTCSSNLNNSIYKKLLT
Summary of the method: (§2)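 HEK293/Gα15 cells stably expressing human PAR1, PAR2 or PAR4, seeded at 45,000 cells/well and grown for 24 h at 37 °C, 5% CO₂. Cells loaded with calcium dye for 60 min at 37 °C in the dark. Compounds diluted from DMSO in HBSS and preincubated in the dark at room temperature. Agonists: SFFLRR (PAR1), 2-furoyl-LIGRLO-NH₂ (PAR2), AYPGKF-NH₂ (PAR4). Fluorescence read on FLIPR; 10-point half-log curves; mean of ≥2 determinations.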

Platelet [6] = assay: Antiplatelet activity against U46619-induced human platelet aggregation in platelet in platelet rich plasma assessed as inhibition of platelet aggregation at 10 uM by photo-turbidimetry method; type: functional, cell-based
Summary of the method: (§3)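 Human PRP prepared as for the aggregation assay and adjusted to 3×10⁸/mL. Compound preincubated for 5 min at 37 °C, then aggregation triggered by AYPGKF, SFLLRN, collagen, ADP or U46619. Maximum percent inhibition taken from 5 min light-transmittance traces. Mean ± SD, n=3.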

Platelet [7] = assay: Antiplatelet activity against collagen-induced human platelet aggregation in platelet in platelet rich plasma assessed as inhibition of platelet aggregation at 10 uM by photo-turbidimetry method; type: functional, cell-based; summary of the method: as §3
[8] = molecular target: T3, Proteinase-activated receptor 4 (Homo sapiens, UniProt Q96RI0); assay: Antagonist activity at human PAR4 expressed in Ga15-HEK293 cells assessed as reduction in PAR4 AP AYPGKF-NH2-induced cytosolic calcium incubated for 24 hrs by FLIPR - calcium mobilization assay; type: functional, cell-based; summary of the method: as §2
T3 sequence (Q96RI0 whole entry): T1 sequence (whole entry)

Platelet [9] = assay: Antiplatelet activity against ADP-induced human platelet aggregation in platelet in platelet rich plasma assessed as inhibition of platelet aggregation at 10 uM by photo-turbidimetry method; type: functional, cell-based; summary of the method: as §3
Platelet [10] = assay: Antiplatelet activity against SFLLRN-NH2-induced human platelet in platelet rich plasma assessed as inhibition of platelet aggregation at 10 uM by photo-turbidimetry method; type: functional, cell-based; summary of the method: as §3
[11] = Metabolic stability in rat liver microsomes assessed as intrinsic clearance incubated for 60 mins by LC-MS/MS analysis; type: ADME, Microsome; conditions: 1 h; summary of the method: as §1
[12] = molecular target: T4, Proteinase-activated receptor 2 (Homo sapiens, UniProt P55085); assay: Antagonist activity at human PAR2 expressed in Ga15-HEK293 cells assessed as reduction in PAR2 AP 2-furoyl-LIGRLO-NH2-induced cytosolic calcium incubated for 24 hrs by FLIPR - calcium mobilization assay; type: functional, cell-based; summary of the method: as §2
T4 sequence (P55085 whole entry): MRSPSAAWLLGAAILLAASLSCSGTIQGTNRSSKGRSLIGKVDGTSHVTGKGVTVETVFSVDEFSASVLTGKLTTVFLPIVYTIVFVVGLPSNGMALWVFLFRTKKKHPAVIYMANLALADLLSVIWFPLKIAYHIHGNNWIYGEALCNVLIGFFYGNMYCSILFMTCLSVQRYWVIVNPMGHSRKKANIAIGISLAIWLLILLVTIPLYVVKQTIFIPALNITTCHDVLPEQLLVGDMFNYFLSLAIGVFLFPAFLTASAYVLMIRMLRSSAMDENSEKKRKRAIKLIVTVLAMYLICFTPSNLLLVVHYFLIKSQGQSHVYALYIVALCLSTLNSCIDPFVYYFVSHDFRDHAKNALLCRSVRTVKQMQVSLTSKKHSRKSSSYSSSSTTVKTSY

[13] = Metabolic stability in human liver microsomes assessed as half life incubated for 60 mins by LC-MS/MS analysis; type: ADME, Microsome
[14] = Cytotoxicity against HEK293T cells assessed as cell viability at 1 uM incubated for 48 hrs by CCK-8 assay; type: cell-based, HEK-293T; conditions: human, read-out: Activity
Summary of the method: (§4)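 HEK293 cells in exponential growth, 4000/well, left to adhere overnight, then exposed to three compound concentrations for 48 h. Equal-volume DMSO served as control. CCK-8 added for 2 h at 37 °C in the dark, absorbance read at 450 nm. Viability = OD sample/OD control × 100; mean ± SD, n=3.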

Platelet [15] = assay: Antiplatelet activity against AYPGKF-NH2-induced human platelet in platelet rich plasma assessed as inhibition of platelet aggregation at 10 uM by photo-turbidimetry method; type: functional, cell-based; summary of the method: as §3
[16] = Metabolic stability in mouse liver microsomes assessed as half life incubated for 60 mins by LC-MS/MS analysis; type: ADME, Microsome; summary of the method: as §1
[17] = Cytotoxicity against HEK293T cells assessed as cell viability at 10 uM incubated for 48 hrs by CCK-8 assay; type: cell-based, HEK-293T; conditions: human, read-out: Activity; summary of the method: as §4
[18] = Cytotoxicity against HEK293T cells assessed as cell viability at 20 uM incubated for 48 hrs by CCK-8 assay; type: cell-based, HEK-293T; conditions: human, read-out: Activity; summary of the method: as §4

With `CCOCn1cnc2c(-c3nc4c(s3)CCCC4)cc(C)cc2c1=O` the inhibition [1] was 15.1%.
Work on `COc1cc(Cl)c2nc(-c3cccc4c(=O)n(C)cnc34)sc2c1` yielded an inhibition [1] of 25.6%.
For `Cc1cc(-c2ccccc2F)c2ncn(C)c(=O)c2c1`, the inhibition [1] was 16%.
`Cc1cc(-c2cc3ccccc3o2)c2ncn(C)c(=O)c2c1` showed an inhibition ([1]; filed as antagonist) of 44.4%.
`COCn1cnc2c(-c3nc4c(s3)CCCC4)cc(C)cc2c1=O` showed an inhibition [1] of 35.7%.
For `COc1cc(Cl)c2nc(-c3cc(C)cc4c(=O)n(C(C)C)cnc34)sc2c1`, the inhibition [1] was 15.2%.
For `Cc1cc(-c2nc3c(Cl)cc(OCCNS(=O)(=O)c4ccc(Cl)cc4Cl)cc3s2)c2ncn(C)c(=O)c2c1`, the inhibition ([1]; filed as antagonist) was 47.1%.
For `COc1cc(F)c2nc(-c3cc(C)cc4c(=O)n(C)c(C)nc34)sc2c1`, the inhibition [1] was 20.1%.
For `COCn1cnc2c(-c3nc4c(Cl)cc(OC)cc4s3)cc(C)cc2c1=O`, the inhibition ([1]; filed as antagonist) was 45.3%.
Work on `Cc1cc(-c2nc3c(Cl)cc(OCCNS(=O)(=O)c4ccc(C(F)(F)F)cc4)cc3s2)c2ncn(C)c(=O)c2c1` yielded a half-life [2] of 5.38 h, a CLH [3] of 12.8 mL/min/g and a CLH [4] of 3.51 mL/min/g. For the same molecule, the IC50 [5] was > 3160 nM, the Activity (Platelet [6]) was “inactive” and the Activity (Platelet [7]) was “inactive”. For the same molecule, the IC50 [8] was 1.2 nM, the Activity (Platelet [9]) was “inactive” and the Activity (Platelet [10]) was “inactive”. The CLH [11] was 7.73 mL/min/g, the IC50 [12] was > 1000 nM and the half-life [13] was 7.4 h. For the same molecule, the viability at 48 h, 1 µM [14] was 87.7%, the Activity (Platelet [15]) was “Active” and the half-life [16] was 7.13 h. It also gave a viability at 48 h, 10 µM [17] of 76.8% and a viability at 48 h, 20 µM [18] of 61.8%.
Molecule `CCCCc1cc(-c2nc3c(s2)CCCC3)c2ncn(C)c(=O)c2c1` has an inhibition [1] of 25.7%.
With `COc1ccccc1-c1cc(C)cc2c(=O)n(C)cnc12` the inhibition [1] was 17.4%.
Molecule `CCn1cnc2c(-c3nc4c(F)cc(OC)cc4s3)cc(C)cc2c1=O` has an inhibition [1] of 18.8%.
`Cc1cc(-c2nc3c(Cl)cc4c(c3s2)OCCO4)c2ncn(C)c(=O)c2c1` showed an inhibition [1] of 35.7%.
`Cc1cc(-c2nc3c(s2)CCCC3)c2nc[nH]c(=O)c2c1` gave an inhibition ([1]; filed as antagonist) of 41.6%.
In the case of `Cc1cc(-c2nc3c(Cl)cc(OCCNS(=O)(=O)c4ccc(F)cc4)cc3s2)c2ncn(C)c(=O)c2c1`, the inhibition [1] is reported as 8.7%.
`Cc1cc(-c2nc3c(Cl)cc(OCCNC(=O)c4ccccc4)cc3s2)c2ncn(C)c(=O)c2c1` showed an inhibition ([1]; filed as antagonist) of 94.5%.
With `CCc1cc(-c2nc3c(s2)CCCC3)c2ncn(C)c(=O)c2c1` the inhibition [1] was 25.7%.
`CCCCc1cc(-c2nc3c(s2)CCCC3)c2ncn(CC)c(=O)c2c1` gave an inhibition ([1]; filed as antagonist) of 9.3%.
With `COc1cc(F)c2nc(-c3cc(C)cc4c(=O)n(C)cnc34)sc2c1` the IC50 [5] was > 3160 nM, the IC50 [8] was 3.2 nM and the IC50 [12] was > 1000 nM.
With `COc1cc(F)c2nc(-c3cc(C)cc4c(=O)n(C(C)C)cnc34)sc2c1` the inhibition [1] was 10.2%.
